Measured values published in ChEMBL document CHEMBL4513216, “Probing the Open Global Health Chemical Diversity Library for Multistage-Active Starting Points for Next-Generation Antimalarials” (ACS Infect Dis, 2020).

Assay: Toxicity liver stage against HepG2, at 10uM
Format: cell-based
Design: test concentration 10 uM, cell line HepG2-A16-CD81EGFP
Conditions: human, HepG2-A16-CD81EGFP cells; read-out: INHIBITION
How it was run: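 Uninfected HepG2-A16-CD81EGFP cells, 3 × 10^3 per well, 1536-well, plated on prespotted compound at 10 μM final, parasite-free screening media added to match infected plates; puromycin 10 μM positive, DMSO 0.5% negative; run in parallel with 48 h PbLuc assay at 37 °C, 5% CO2; viability by CellTiter-Glo luminescence, normalized to controls.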

Question: With `Cc1n[nH]c(SCCNC2CCN(c3nc4ccccc4s3)CC2)n1` as the compound, how does the cytotoxicity at 10 µM read?
Answer: Its cytotoxicity at 10 µM is -6.92%.

Question: For `COCCn1cncc1CN1CCC(C(C)=O)(c2ccccc2)CC1`, which cytotoxicity at 10 µM is on record?
Answer: The cytotoxicity at 10 µM was 1.92%.

Question: For `CCn1cnnc1CN(C)Cc1nc(-c2cc(OC)ccc2F)oc1C`, which cytotoxicity at 10 µM is on record?
Answer: Its cytotoxicity at 10 µM is -1.32%.

Question: With `CC(=O)c1ccc(N2CCCC(CO)(Cc3ccccc3F)C2)nc1` (stereo not given) as the compound, how does the cytotoxicity at 10 µM read?
Answer: The cytotoxicity at 10 µM was 8.59%.

Question: Which cytotoxicity at 10 µM does the source give for `COc1ccnc(N2CCC(=O)N(CC3CC3)C(C(C)C)C2)n1` (stereo not given) here?
Answer: Its cytotoxicity at 10 µM is 1.73%.

Question: For `O=C(CCN1CCCO1)NC1CCCN(CC2CCCCC2)C1` (stereo not given), which cytotoxicity at 10 µM is on record?
Answer: The cytotoxicity at 10 µM was 7.3%.

Question: With `CC1(c2ccccc2)CCCN(Cc2cncn2C2CC2)C1` (stereo not given) as the compound, how does the cytotoxicity at 10 µM read?
Answer: The cytotoxicity at 10 µM was -1.06%.

Question: With `NC(=O)COc1ccc(CN2CCC(O)(CN3CCCCC3)C2)cc1Cl` (stereo not given) as the compound, how does the cytotoxicity at 10 µM read?
Answer: Its cytotoxicity at 10 µM is -1.73%.

Question: For `NCCc1cccc(CN2CCN(c3cccc(Cl)c3)C(=O)C2)c1`, which cytotoxicity at 10 µM is on record?
Answer: The cytotoxicity at 10 µM was -5.29%.

Question: For `CC(Nc1nccc(CCC(F)(F)F)n1)c1nc(-c2ccncc2)no1` (stereo not given), which cytotoxicity at 10 µM is on record?
Answer: The cytotoxicity at 10 µM was 4.74%.

Question: Which cytotoxicity at 10 µM does the source give for `CCc1nc(C)sc1CNC1CCN(Cc2ccccc2)C1` (stereo not given) here?
Answer: Its cytotoxicity at 10 µM is -31.7%.

Question: With `Cc1ccc(C(C(=O)N(C)CCc2cn[nH]c2)N(C)C)cc1` (stereo not given) as the compound, how does the cytotoxicity at 10 µM read?
Answer: The cytotoxicity at 10 µM was 0.0341%.

Question: With `CCCn1ccnc1-c1nccn1CCn1cnnc1` as the compound, how does the cytotoxicity at 10 µM read?
Answer: The cytotoxicity at 10 µM was -3.53%.

Question: For `c1cnc(N2CCN(CCn3ccnc3-c3ccncc3)CC2)nc1`, which cytotoxicity at 10 µM is on record?
Answer: The cytotoxicity at 10 µM was -3.25%.

Question: For `Cc1ccc(CN(C)c2nccc(-c3cn(C)nc3C)n2)o1`, which cytotoxicity at 10 µM is on record?
Answer: The cytotoxicity at 10 µM was 4.17%.

Question: For `CC(C)CN1CCCC1c1ccc(C(=O)Nc2ccc3[nH]nnc3c2)s1` (stereo not given), which cytotoxicity at 10 µM is on record?
Answer: Its cytotoxicity at 10 µM is 19.1%.

Question: With `COC(=O)CC1C(=O)NCCN1c1nc2c(s1)c(C)nn2C` (stereo not given) as the compound, how does the cytotoxicity at 10 µM read?
Answer: The cytotoxicity at 10 µM was -7.36%.

Question: With `Cc1nc(CCN)cc(N2CCCN(C(=O)c3ccco3)CC2)n1` as the compound, how does the cytotoxicity at 10 µM read?
Answer: Its cytotoxicity at 10 µM is 1.24%.

Question: With `Cc1ccnn1CC(=O)N(C)Cc1cnn(-c2ccccc2)c1` as the compound, how does the cytotoxicity at 10 µM read?
Answer: The cytotoxicity at 10 µM was 9%.

Question: Which cytotoxicity at 10 µM does the source give for `CN(C)c1nc2c(c(=O)[nH]1)CCN(C(=O)c1c[nH]c(=O)c(Cl)c1)C2` here?
Answer: The cytotoxicity at 10 µM was 6.32%.

Question: Which cytotoxicity at 10 µM does the source give for `CSc1ccc(CN(C(=O)c2cc(C)[nH]c(=O)c2)C2CC2)cc1` here?
Answer: Its cytotoxicity at 10 µM is -49.5%.

Question: Which cytotoxicity at 10 µM does the source give for `CCCN1CCN(Cc2cc(Cl)cc(Cl)c2)[C@H]2CS(=O)(=O)C[C@H]21` here?
Answer: Its cytotoxicity at 10 µM is -2.45%.

Question: With `COCCN(C)C[C@H]1C[C@H](CO)CN(C(=O)c2ccc(=O)n(C)c2)C1` as the compound, how does the cytotoxicity at 10 µM read?
Answer: The cytotoxicity at 10 µM was -1.06%.

Question: With `O=C(NCc1cc2ccccc2s1)c1cc(CN2CCCC(O)C2)on1` (stereo not given) as the compound, how does the cytotoxicity at 10 µM read?
Answer: The cytotoxicity at 10 µM was -40%.

Question: For `Cc1nc(-c2ncc(C(=O)NCCNc3ncccc3C)c(O)n2)cs1`, which cytotoxicity at 10 µM is on record?
Answer: Its cytotoxicity at 10 µM is -0.153%.

Question: Which cytotoxicity at 10 µM does the source give for `CN(C)C(C(=O)NCc1cc(C(C)(C)C)n[nH]1)c1ccc(F)cc1` (stereo not given) here?
Answer: The cytotoxicity at 10 µM was -5.54%.

Question: For `COc1ccc(-c2ccccc2CCN)c(OC)c1OC`, which cytotoxicity at 10 µM is on record?
Answer: Its cytotoxicity at 10 µM is 2.79%.

Question: With `CCc1nnc(NCc2cccc(OC)c2OC)o1` as the compound, how does the cytotoxicity at 10 µM read?
Answer: The cytotoxicity at 10 µM was 6.79%.

Question: Which cytotoxicity at 10 µM does the source give for `Cc1cnn(C2CN(Cc3nc(-c4ccccn4)no3)C2)c1` here?
Answer: Its cytotoxicity at 10 µM is 3.24%.

Question: Which cytotoxicity at 10 µM does the source give for `CCc1nnc2n1CCN(Cc1cccc3c1OCCO3)C2` here?
Answer: Its cytotoxicity at 10 µM is -7.42%.

Question: For `O=C(CC1C=CCC1)Nc1ncn(CC(=O)N2CCCCCC2)n1` (stereo not given), which cytotoxicity at 10 µM is on record?
Answer: The cytotoxicity at 10 µM was -3.72%.

Question: Which cytotoxicity at 10 µM does the source give for `Cc1ccccc1CNC(=O)Cn1nc(-c2ccc(F)cc2)oc1=O` here?
Answer: The cytotoxicity at 10 µM was -7.63%.

Question: For `CC(=O)N(C)c1nc(CN2CCCC2c2cnn(C)c2)cs1` (stereo not given), which cytotoxicity at 10 µM is on record?
Answer: The cytotoxicity at 10 µM was -16.1%.

Question: Which cytotoxicity at 10 µM does the source give for `Cc1cc(NC(=O)CN2CCCC2c2noc(C(C)C)n2)no1` (stereo not given) here?
Answer: The cytotoxicity at 10 µM was -14.3%.

Question: With `O=C(CCNc1ncccn1)N1CCCC(n2cccn2)C1` (stereo not given) as the compound, how does the cytotoxicity at 10 µM read?
Answer: Its cytotoxicity at 10 µM is 0.2%.

Question: With `CC(c1nc(C2CC2)no1)N1CCN(Cc2noc(C3CC3)n2)CC1` (stereo not given) as the compound, how does the cytotoxicity at 10 µM read?
Answer: Its cytotoxicity at 10 µM is 4.63%.

Question: For `Cn1cnnc1C1CCCN(C(=O)NCc2cc[nH]n2)C1` (stereo not given), which cytotoxicity at 10 µM is on record?
Answer: The cytotoxicity at 10 µM was -6.73%.

Question: For `O=C1COc2cc(C(=O)NS(=O)(=O)c3ccccc3F)ccc2N1`, which cytotoxicity at 10 µM is on record?
Answer: Its cytotoxicity at 10 µM is -4.79%.

Question: Which cytotoxicity at 10 µM does the source give for `Cc1cnn(CCNCc2ccccc2C#N)c1` here?
Answer: Its cytotoxicity at 10 µM is -9.14%.

Question: Which cytotoxicity at 10 µM does the source give for `O=C(c1ccc(Cl)o1)N1CCCN(Cc2cscn2)CC1` here?
Answer: Its cytotoxicity at 10 µM is -1.08%.

Question: For `Cc1cccc(CNc2cc(C3CCCNC3)ccn2)n1` (stereo not given), which cytotoxicity at 10 µM is on record?
Answer: Its cytotoxicity at 10 µM is 3.81%.

Question: For `COc1ccc(F)c(CN2CCC(c3cc(O)nc(C)n3)C2)c1` (stereo not given), which cytotoxicity at 10 µM is on record?
Answer: The cytotoxicity at 10 µM was 5.61%.

Question: With `Cc1noc(C)c1CN1C[C@@H]2COC[C@H](C(=O)N3CCCCO3)[C@@H]2C1` as the compound, how does the cytotoxicity at 10 µM read?
Answer: Its cytotoxicity at 10 µM is -1.98%.

Question: Which cytotoxicity at 10 µM does the source give for `c1ccc(COC[C@H]2CC[C@H]3[C@H](CCN3Cc3ccccn3)O2)nc1` here?
Answer: The cytotoxicity at 10 µM was -84.7%.

Question: Which cytotoxicity at 10 µM does the source give for `Fc1cccc(N2C[C@H]3CCN(c4cccnc4)C[C@H]3C2)c1` here?
Answer: Its cytotoxicity at 10 µM is 15.4%.

Question: Which cytotoxicity at 10 µM does the source give for `O=C(NCc1cnc2n1CCN(CC1CCOCC1)C2)c1ccno1` here?
Answer: Its cytotoxicity at 10 µM is -101%.

Question: For `CCC1=N[C@@]2(CC[C@@H]3CN(Cc4ccc(Cl)cc4)C[C@@H]32)C(=O)N1C`, which cytotoxicity at 10 µM is on record?
Answer: The cytotoxicity at 10 µM was 1.98%.

Question: With `CNC(=O)[C@H]1C[C@@H]2CN(S(=O)(=O)c3cccc(C)c3)C[C@@H]2N1C` as the compound, how does the cytotoxicity at 10 µM read?
Answer: The cytotoxicity at 10 µM was 1.59%.

Question: With `CN(C)c1nc(N2CCCC2)nc2c1CCN(Cc1nccn1C)CC2` as the compound, how does the cytotoxicity at 10 µM read?
Answer: Its cytotoxicity at 10 µM is -97.2%.

Question: Which cytotoxicity at 10 µM does the source give for `OC1(Cn2ccc3ncccc32)CCN(Cc2ccccn2)CC1` here?
Answer: Its cytotoxicity at 10 µM is 5.33%.

Question: Which cytotoxicity at 10 µM does the source give for `O=C([C@H]1C[C@H]2OCC[C@H]2N(CC2CCOCC2)C1)N1CCCCO1` here?
Answer: Its cytotoxicity at 10 µM is -73.9%.

Question: With `CCOC(=O)N1CCc2ccccc2C12CCNCC2` as the compound, how does the cytotoxicity at 10 µM read?
Answer: Its cytotoxicity at 10 µM is 1.15%.

Question: With `Cc1nc(COCc2cnc3n2CCN(CC2CCC2)C3C)cs1` (stereo not given) as the compound, how does the cytotoxicity at 10 µM read?
Answer: Its cytotoxicity at 10 µM is -5.63%.

Question: Which cytotoxicity at 10 µM does the source give for `CN(Cc1cccnc1)C1CC2(CCN(Cc3ccccn3)CC2)C1` here?
Answer: The cytotoxicity at 10 µM was -84%.

Question: For `COc1ccc2c(c1)sc(=NC(=O)CSCC(=O)Nc1nccs1)n2C`, which cytotoxicity at 10 µM is on record?
Answer: The cytotoxicity at 10 µM was -8.36%.
